This is a sample that favours compounds with a hit; in the whole collection about 2.3% have one here.
TRPC4 block: inhibitors of mouse TRPC4 channel, primary screen, Fluo4 calcium, HEK293 TRPC4beta/mu-opioid cells. Short transient receptor potential channel 4 (Mus musculus), Q9QUQ5. DAMGO-evoked Fluo4 calcium flux; stronger effect = lower value. B-score at 10 µM. 300,000 tested, 0.39% active;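 active = B-score over 3 SD under the library average, no early fluorescence shift, positive overall ratio signal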
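Assay system: HEK293 cells with stable TRPC4beta plus mu-opioid receptor expression. Dosing: single dose. Measured by: Fluo4 Ca2+ flux fluorescence. Also added: DAMGO in two steps, submaximal then maximal. Read-out: B score from integrated Fluo4 fluorescence ratio.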
TRPC4 agonist: activators of mouse TRPC4 channel, primary screen, Fluo4 calcium, HEK293 TRPC4beta/mu-opioid cells | Fluo4 calcium fluorescence; stronger effect = higher value | Short transient receptor potential channel 4 (Mus musculus), Q9QUQ5 | B-score at 10 µM | 310,000 tested, 0.49% active;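 active = B-score above 5 SD of library B-scores, and initial fluorescence ratio not above library mean plus 5 SD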;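 note: positive B-score marks a calcium rise read as TRPC4 activation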
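Technique: kinetic Fluo4 calcium fluorescence; Test system: TRPC4beta and mu-opioid receptor HEK293 stable cells; Measure: B-scored integrated calcium fluorescence ratio; Benchmarks: low control buffer alone, high control maximal DAMGO; Schedule: 45 min room-temperature Fluo4 loading, 110 s read.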
TRPC6 activator: mouse TRPC6 channel activators, primary screen, cell-based, HEK293, membrane potential dye; B-score at 10 µM; AID 2550, 2010; 310,000 tested, 0.13% active; HEK293-TRPC6 membrane potential dye fluorescence; stronger effect = higher value; Short transient receptor potential channel 6 (Mus musculus), Q61143;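 active = B-score of the integrated fluorescence ratio above library mean plus 3 SD, and starting fluorescence ratio within library mean plus 5 SD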;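 note: higher score means more depolarization so channel activation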
TRPC6 inhibitor: mouse TRPC6 channel inhibitors, primary screen, cell-based, HEK293, membrane potential dye; Short transient receptor potential channel 6 (Mus musculus), Q61143; ACh-evoked depolarization; stronger effect = lower value; B-score at 10 µM; 310,000 tested, 1.1% active;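 active = B-score under library mean minus 3 SD, initial fluorescence not abnormally high, positive integrated signal ratio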;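 note: B-score derived from integrated fluorescence ratio over the kinetic read; more negative B-score means stronger inhibition of depolarization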
TRPC4 potent: positive allosteric modulators of TRPC4, primary screen, cell-based, mouse TRPC4beta, HEK293 mu-opioid, Fluo-4 calcium; Short transient receptor potential channel 4 (Mus musculus), Q9QUQ5; DAMGO EC20, Fluo-4 Ca2+ flux; stronger effect = higher value; B-score at 10 µM; 310,000 tested, 0.42% active;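 active = B-score of calcium response area above 5 SD of library B-scores, with initial fluorescence ratio within 5 SD of library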;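 note: B-score of integrated fluorescence ratio over time as area under calcium response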
TRPC4 spec 2: second selectivity test of TRPC6 inhibitors: effect on mouse TRPC4; shares compounds with TRPC6 inhibitor; 920 tested, 42% active; AID 2776; HEK293 TRPC4/MOR, membrane potential dye fluorescence; channel activated by saturating DAMGO dose; inhibition, % at 10 µM;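 active = compounds whose fluorescence signal differed from control wells by over 3 SD, either direction, in both duplicate plates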
TRPC4 spec: mouse TRPC4 modulation by TRPC6 hits, confirmation, selectivity assay for TRPC6 inhibitor project, cell-based, HEK293 TRPC4/mu-opioid, membrane potential dye | membrane potential fluorescence | shares compounds with TRPC6 inhibitor | AID 2777, 2010 | activity change, negative = inhibition, % at 10 µM | 920 tested, 61% active;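 active = rise or fall in signal beyond 3 SD of buffer-only wells in both replicate plates, either sign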;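 note: integrated kinetic ratio of fluorescence range over baseline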
HEK293 MPD ctr 2-1: nonspecific membrane potential effects, parental HEK293, confirmation, counter-screen for TRPC6 inhibitor project, cell-based, second counter screen; shares compounds with TRPC6 inhibitor; parental HEK293 membrane potential dye fluorescence; maximal acetylcholine challenge after compound addition; signal change vs control, % at 10 µM; 920 tested, 31% active;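 active = membrane potential signal moving either way by over 3 SD of the maximum-effect control, in both duplicate plates, meaning non-specific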
HEK293 MPD ctr-1: membrane potential modulation in parental HEK293, confirmation, counter-screen for TRPC6 inhibitor project, cell-based. shares compounds with TRPC6 inhibitor. parental HEK293 membrane potential dye fluorescence. membrane potential signal change, % at 10 µM. 920 tested, 60% active;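 active = membrane potential signal shifting up or down by more than 3 SD of buffer-only wells, on both duplicate plates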
HEK293 MPD ctr-2: parental HEK293 membrane potential modulation, confirmation, counter-screen for TRPC6 modulator project, cell-based. membrane potential dye fluorescence. 2,400 tested, 51% active. shares compounds with TRPC6 inhibitor. membrane potential signal change, % at 10 µM. AID 488924, 2010;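 active = membrane potential signal moves up or down beyond 5 SD from buffer-only wells, on both duplicate plates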
HEK293 MPD ctr 2-2: parental HEK293 nonspecific activity of TRPC6 modulators, second screen; shares compounds with TRPC6 inhibitor; membrane potential dye fluorescence; after compound, maximal acetylcholine stimulation; inhibition, % at 10 µM; 2,400 tested, 14% active; AID 488926;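 active = membrane potential signal drops by more than 5 SD from the mean control signal, in both duplicate plates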;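 note: plate controls were acetylcholine ECmax control wells for no effect and buffer only wells for full effect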
TRPC4 ctr mod: TRPC4 modulation by TRPC6 hit compounds, confirmation, selectivity assay for TRPC6 modulator project, cell-based, HEK293 TRPC4/mu-opioid, membrane potential dye, mouse. shares compounds with TRPC6 inhibitor. AID 488927, 2010. membrane potential fluorescence. 2,400 tested, 69% active. percent change from control (negative = decrease, positive = increase), % at 10 µM;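 active = membrane potential signal moved up or down beyond 5 SD of buffer control wells, in both duplicate plates, actives on both sides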;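 note: plate controls were assay buffer wells for no effect and DAMGO maximal-effect wells for full effect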
TRPC4 ctr inh 2: mouse TRPC4 off-target activity of TRPC6 modulators, second screen. shares compounds with TRPC6 inhibitor. HEK293 TRPC4/mu-opioid, membrane potential dye fluorescence; stimulated with maximal-effect DAMGO. inhibition, % at 10 µM. 2,400 tested, 55% active. AID 488928;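 active = drop in membrane potential signal beyond 5 SD of the control wells in both duplicate plates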;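 note: TRPC4 counter screen for TRPC6 hits run under conditions tuned for TRPC6 not TRPC4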
TRPC6 block conf: mouse TRPC6 channel inhibitors, confirmation, HEK293 cells, membrane potential dye, duplicate; shares compounds with TRPC6 inhibitor; ACh-evoked depolarization; inhibition, % at 10 µM; 3,300 tested, 43% active; AID 488960, 2010;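 active = fluorescence ratio falls more than 5 SD below the full-stimulation control mean, in both duplicate runs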;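 note: integrated fluorescence ratio of peak minus minimum over baseline after agonist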
TRPC6 act confirm: mouse TRPC6 channel activators, confirmation, HEK293 cells, membrane potential dye, duplicate | shares compounds with TRPC6 inhibitor | HEK293-TRPC6 membrane potential dye fluorescence, FDSS | activation, % at 10 µM | 2,800 tested, 11% active;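 active = ratio signal rise beyond 5 SD above unstimulated control wells' mean, seen in both duplicate runs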;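 note: plate controls were buffer EC0 wells for no effect and acetylcholine ECmax response for full effect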
Active calls of the source: *; i = inactive; · = no result shown; + = active, no number.

SMILES | TRPC4 block | TRPC4 agonist | TRPC6 activator | TRPC6 inhibitor | TRPC4 potent | HEK293 MPD ctr-2 | HEK293 MPD ctr 2-2 | TRPC4 ctr mod | TRPC4 ctr inh 2 | TRPC6 block conf | TRPC6 act confirm | others
CN(C)c1ccc(/C=C2\SC(N3CCCCC3)=NC2=O)cc1 | i | i | i | -5.3* | i | 396%* | i | 34%* | i | i | ·
CSc1ccccc1OC1CCN(Cc2ccccc2)CC1 | i | i | 12* | i | i | 196%* | i | 40%* | 63%* | i | 77%*
COc1ccc(/C=N/NC(=O)c2nn(-c3ccc(Cl)cc3)c(=O)c3c(N)scc23)cc1 | i | i | i | -6* | i | -77%* | i | -22%* | 36%* | i | i
CC(C)Cc1nnc(NC(=O)c2ccc3c(=O)n4c(nc3c2)CCC4)s1 | i | i | i | -7.7* | i | · | · | · | · | i | i | TRPC4 spec 2=i;TRPC4 spec=-15%*;HEK293 MPD ctr 2-1=i;HEK293 MPD ctr-1=-280%*
CC(C)NCc1cc(Br)ccc1OCc1ccccc1 | i | i | 12* | -7.2* | i | 403%* | i | 96%* | 83%* | 81%* | 116%*
CN(NS(=O)(=O)c1ccc(Br)cc1)c1nc(C(F)(F)F)nc2ccccc12 | i | i | i | -5.9* | i | i | i | 18%* | 37%* | 46%* | ·
c1cc2c3c(cccc3c1)C(N1CCOCC1)=N2 | i | i | i | -6.8* | i | -198%* | i | -129%* | 84%* | 52%* | i
CCCCN(CC)CCCNC(=S)Nc1ccc2nc(N3CCN(C)CC3)cc(C)c2c1 | i | i | i | i | i | · | · | · | · | · | ·
CN1CCC(=C2c3ccccc3CC(=O)c3sccc32)CC1 | i | i | i | i | i | · | · | · | · | · | ·
CC(=O)C1CCN(Cc2ccccc2)CC1 | i | i | i | i | i | · | · | · | · | · | ·
CCN(CC)S(=O)(=O)c1cc(C(=O)OCC(=O)Nc2ccc(-c3nc4ccc(C)cc4s3)cc2)ccc1F | i | i | i | i | i | · | · | · | · | · | ·
COC(=O)c1sccc1NC(=S)N1CCN(c2cc(C)ccc2C)CC1 | i | i | i | i | i | · | · | · | · | · | ·
Cc1cc(C)c(S(=O)(=O)c2c(C)cccc2C)c(OCC(C)C)n1 | i | i | i | i | i | · | · | · | · | · | ·
CCOc1ccc(NC(=O)CCC(=O)c2ccc(F)cc2)cc1 | i | i | i | i | i | · | · | · | · | · | ·
O=[N+]([O-])c1cc(Cl)cc(/C=N/NC(=S)Nc2ccc(S(=O)(=O)N3CCOCC3)cc2)c1O | i | i | i | -7.6* | 26* | · | · | · | · | i | i | TRPC4 spec 2=57%*;TRPC4 spec=-24%*;HEK293 MPD ctr 2-1=i;HEK293 MPD ctr-1=-274%*
CSCCC(NS(=O)(=O)c1ccccc1)C(=O)OCc1cc(=O)oc2cc(O)ccc12 (centres undefined) | i | i | i | i | i | · | · | · | · | · | ·
COc1cc(/C=C/C(=O)c2ccc3c(c2)OCO3)cc(Cl)c1O | i | 100* | 52* | i | i | + | + | 258%* | 54%* | · | 342%*
CCOC(=O)C1=C(C)N(C)C(=O)NC1c1c(O)ccc2ccccc12 (centres undefined) | i | i | i | i | i | · | · | · | · | · | ·
CC(C)NC(=O)c1sc(=S)n2c1[nH]c(=O)c1ccc(C(=O)NCCc3ccc(Cl)cc3)cc12 | i | i | i | i | i | · | · | · | · | · | ·
Cc1ccc(NC(=O)c2cc([N+](=O)[O-])ccc2NCc2cccnc2)cc1 | i | i | i | -6.7* | i | · | · | · | · | i | i | TRPC4 spec 2=i;TRPC4 spec=i;HEK293 MPD ctr 2-1=i;HEK293 MPD ctr-1=-145%*
Cc1cccc(NC(=S)NC(=O)c2oc3ccccc3c2C)n1 | i | i | i | i | i | · | · | · | · | · | ·
Cc1cc(/C=C2/C(=O)N(C)C(=S)N2C)ccc1N1CCCC1 | i | i | i | i | i | · | · | · | · | · | ·
CC(C)(C)NCc1cc(Cl)ccc1OCc1cccs1 | i | i | i | -8* | i | · | · | · | · | 108%* | · | TRPC4 spec 2=40%*;TRPC4 spec=58%*;HEK293 MPD ctr 2-1=30%*;HEK293 MPD ctr-1=32%*
Cc1cc(C)c2c(n1)nn1c(NCCCN(C)C)cc(C)nc21 | i | i | i | i | i | · | · | · | · | · | ·
CCC(=O)N1CCc2cc(S(=O)(=O)N3CCCCCC3)ccc21 | i | i | i | i | i | · | · | · | · | · | ·
COc1ccc(OC)c2c(C)cc(N3CCN(C(=O)c4ccc(F)cc4)CC3)nc12 | i | i | i | -5.7* | i | -244%* | i | -44%* | 42%* | i | i

Source: PubChem
